Reference: PubChem BioAssay
Records with an inconclusive call do not appear.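 Rule for the calls, unless noted: active = growth inhibition above 25% in both replicates, a cutoff set 3 SD above the mean; inconclusive = above 25% in only one replicate; inactive = the rest.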

How the values were obtained:
[1] = OD615 S. cerevisiae growth inhibition, permissive medium, pilot counter-assay, permissive growth control for S. cerevisiae lifespan shortening project (AID 705); settings: OD615, 24 h, at 10 µM, hits give high values
Summary of the method: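 System: S. cerevisiae with engineered DeaD lifespan system / Measured by: absorbance (optical density) at 615 nm / Read-out: reduction in yeast growth (OD615) / Times: 4 h cell pre-growth, 24 h exposure at 30 °C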

[2] = Restrictive medium S. cerevisiae growth inhibition, OD615, pilot screen of yeast lifespan reduction project, restrictive growth control (AID 706;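 active = growth inhibition above a set limit, 3 SD over mean compound inhibition, in both replicates, cut at about 43% in these data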;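 note: modified DeaD lifespan yeast strain shifted to restrictive glucose medium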); settings: OD615, 48 h, at 10 µM, hits give high values
Summary of the method: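 System: Engineered S. cerevisiae DeaD strain | Buffer or medium: Glucose-based CSMM-D restrictive medium | Schedule: 4 h pre-incubation, 48 h exposure at 30 °C | Technique: Optical density at 615 nm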

[3] = viability gain of MRP-1-high H69AR cells under doxorubicin, pilot screen, MRP-1 activator project, CellTiter-Glo, duplicate (AID 807;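 active = viability increase at or above a cutoff of the median across tested compounds plus 3 SD, cut at about 8.5% in these data, passing the limit was not always enough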;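 note: compound pretreatment 18-22 h then 72 h combined with doxorubicin; 0% = doxorubicin alone and 100% = vehicle without doxorubicin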); settings: H69AR viability with doxorubicin, CellTiter-Glo luminescence; at 10 µM; hits give high values
[4] = growth suppression of beta-catenin knockout HCT116, pilot screen, human colon tumor cells (AID 823;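 active = cell viability at or below a set limit in both duplicate runs, the limit being the all-compound median minus 4 SD, cut at about 23% in these data, passing the limit was not always enough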;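 note: 0% = wells killed by 20 µM Hyamine and 100% = untreated DMSO cell wells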); settings: CellTiter-Glo, 60 h, at 10 µM, hits give low values
[5] = growth suppression of PTEN-deleted HCT116, pilot screen, cell-based, HCT116 clonal line, CellTiter-Glo (AID 824;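 active = viability at or below 27.92% in each of two runs, the all-compound median minus 4 SD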;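 note: 0% = 20 µM Hyamine control and 100% = vehicle cell control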); settings: 60 h, at 10 µM, hits give low values
[6] = inhibitors of the yeast RAM network, pilot screen, dse1pr::URA3 reporter, 5-FOA selection (AID 869;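 active = inhibition over a set limit, the all-compound mean plus 3 SD, in both replicate runs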;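 note: 0% = DMSO wells with no growth and 100% = 10 µM 1-NA-PP1 with full growth; RAM network block rescues cells from 5-FOA so hits raise OD615 growth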); settings: S. cerevisiae dse1pr::URA3 5-FOA growth, OD615, 2 d; at 10 µM; hits give high values; strain carries analog-sensitive mutant Cbk1 kinase
[7] = RAM signaling pathway blockade in yeast – S. cerevisiae, Pdr1DBD-CYC8 efflux-inhibited sensitized strain, primary screen (AID 1298;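 active = RAM network inhibition above 8.4% in each of two replicates, 3 SD over the compound average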;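 note: 0% = DMSO untreated cells without growth and 100% = 10 µM 1-NA-PP1 full growth; higher means more yeast growth rescued from 5-FOA killing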); settings: S. cerevisiae cbk1-as DSE1-URA3 strain, 5-FOA growth OD615, 2 d; at 50 µM; hits give high values

CN(C)c1ccc(C2N(c3ccc(Cl)cc3)C(=O)C3CCCN32)cc1 (configuration not stated)
inactive: growth inhibition [1] -2.63% | growth inhibition [2] 6.78% | viability increase [3] -1.01% | viability [4] 98.1% | viability [5] 98.7% | inhibition [6] 2.37% | RAM network inhibition [7] 1.57%

Cn1c(=O)c2c(nc(N3CCCCCC3)n2CCSc2nc3ccccc3o2)n(C)c1=O
inactive: growth inhibition [1] -6.38% | growth inhibition [2] -18.4% | viability increase [3] -6.62% | viability [4] 80.4% | viability [5] 83% | inhibition [6] 1.14% | RAM network inhibition [7] 2.45%

Cc1cc(O)c(C=Nc2cccc(Cl)c2)c(=O)o1
inactive: growth inhibition [1] 4.66% | growth inhibition [2] 4.37% | viability increase [3] -3.17% | viability [4] 102% | viability [5] 94.1% | inhibition [6] 3.11% | RAM network inhibition [7] -0.93%

CCN(CCN(C)C)C(=O)Cn1ncc2c1-c1cc(C)ccc1OC2
inactive: growth inhibition [1] -11% | growth inhibition [2] -0.185% | viability increase [3] -0.91% | viability [4] 94.8% | viability [5] 102% | inhibition [6] 2.43% | RAM network inhibition [7] 2.3%

CCCOc1ccc(C2c3c(oc4cc(C)c(C)cc4c3=O)C(=O)N2CCCN(C)C)cc1OCC (configuration not stated)
inactive: growth inhibition [1] -10.6% | growth inhibition [2] -3.15% | viability increase [3] -3.29% | viability [4] 102% | viability [5] 97.7% | inhibition [6] 3.69% | RAM network inhibition [7] -0.16%

COC(=O)c1ccc2c(=O)n3c(nc2c1)SCC(c1ccccc1)=N3
inactive: growth inhibition [1] 2.69% | growth inhibition [2] -0.25% | viability increase [3] -1.81% | viability [4] 95.1% | viability [5] 94.8% | inhibition [6] 2.39% | RAM network inhibition [7] 10.7%

CC(=O)Nc1ccc(S(=O)(=O)n2cnc3cc(C)c(C)cc32)cc1
inactive: growth inhibition [1] -7.58% | growth inhibition [2] 1.31% | viability increase [3] -0.2% | viability [4] 99.6% | viability [5] 92.2% | inhibition [6] -0.09% | RAM network inhibition [7] 1.45%

O=C(O)CCC(=O)c1ccc2c(c1)OCCO2
inactive: growth inhibition [1] -6.04% | growth inhibition [2] 8.29% | viability increase [3] -1.32% | viability [4] 101% | viability [5] 103% | inhibition [6] 1.79% | RAM network inhibition [7] -1.36%

N#Cc1c(NC(=O)c2cc(C3CC3)on2)sc2c1CCC2
inactive: growth inhibition [1] -1.24% | growth inhibition [2] 5.11% | viability increase [3] -5.36% | viability [4] 38.9% | viability [5] 34.1% | inhibition [6] 3.44% | RAM network inhibition [7] -1.72%

COc1ccc(N2CSC3=C(C#N)C(c4ccc(OC)c(OC)c4)CC(=O)N3C2)c(OC)c1 (configuration not stated)
inactive: growth inhibition [1] 18.8% | growth inhibition [2] 22.1% | viability increase [3] -4.13% | viability [4] 79.5% | viability [5] 81.7% | inhibition [6] 1.88% | RAM network inhibition [7] 0.93%

c1ccc(OCc2nn3c(-c4ccccn4)nnc3s2)cc1
inactive: growth inhibition [1] 7.46% | growth inhibition [2] 34% | viability increase [3] 0.02% | viability [4] 104% | viability [5] 94% | inhibition [6] 1.48% | RAM network inhibition [7] 2.54%

O=C(Nc1c(F)c(F)c(F)c(F)c1F)C1CCCCC1
inactive: growth inhibition [1] -1.42% | growth inhibition [2] -6.55% | viability increase [3] -1.05% | viability [4] 80% | viability [5] 89.2% | inhibition [6] 0.88% | RAM network inhibition [7] 7.02%

CCCCS(=O)CC(CS(=O)CCCC)OC(=O)c1ccccc1 (configuration not stated)
inactive: growth inhibition [1] 4.33% | growth inhibition [2] 5.83% | viability increase [3] -1.89% | viability [4] 102% | viability [5] 96.1% | inhibition [6] 0.405% | RAM network inhibition [7] 2.4%

COc1cccc(NS(=O)(=O)c2nc3nc(C)cc(C)n3n2)c1
inactive: growth inhibition [1] -10.2% | growth inhibition [2] -2.87% | viability increase [3] -1.57% | viability [4] 108% | viability [5] 98.9% | inhibition [6] 2.01% | RAM network inhibition [7] -1%

O=C(CCNS(=O)(=O)c1cccc2nsnc12)NC1CCCc2ccccc21 (configuration not stated)
inactive: growth inhibition [1] -9.18% | growth inhibition [2] -13.1% | viability increase [3] -4.33% | viability [4] 88.2% | viability [5] 90.3% | inhibition [6] 1.23% | RAM network inhibition [7] 0.26%

CC1(C)Cc2c(sc3nc(-c4cccs4)n(N)c(=O)c23)CO1
inactive: growth inhibition [1] -10.5% | growth inhibition [2] 18.5% | viability increase [3] -6.5% | viability [4] 42.1% | viability [5] 45.5% | inhibition [6] 0.19% | RAM network inhibition [7] 1.7%

Cc1ccc2cc(CCNC(=O)C3CCCC3)c(=O)[nH]c2c1
inactive: growth inhibition [1] -7.07% | growth inhibition [2] -9.72% | viability increase [3] 1.09% | viability [4] 107% | viability [5] 98.2% | inhibition [6] 3.17% | RAM network inhibition [7] 4.58%

COc1ccc(N2C(=O)c3ccccc3NC23CCCCC3)cc1
inactive: growth inhibition [1] -13.4% | growth inhibition [2] -9.03% | viability increase [3] -1.34% | viability [4] 94.8% | viability [5] 91.5% | inhibition [6] 0.47% | RAM network inhibition [7] 1.91%

CCOc1ccc(/C=C\C(C)=N\O)cc1
inactive: growth inhibition [1] -0.67% | growth inhibition [2] 0.775% | viability increase [3] -2.74% | viability [4] 90.3% | viability [5] 96.3% | inhibition [6] 0.065% | RAM network inhibition [7] 2.82%

COC(=O)C1C(C(C)C)N(c2ccccc2)OC1(C)O (configuration not stated)
inactive: growth inhibition [1] -11.8% | growth inhibition [2] -7.98% | viability increase [3] -4.25% | viability [4] 103% | viability [5] 96.9% | inhibition [6] 0.93% | RAM network inhibition [7] 1.66%

COC(=O)c1c(C)oc2ccc(OC(=O)c3cccs3)cc12
inactive: growth inhibition [1] 4.65% | growth inhibition [2] -15% | viability increase [3] 1.81% | viability [4] 96.3% | viability [5] 99.5% | inhibition [6] 0.81% | RAM network inhibition [7] 0.1%

O=C(O)C1CCCN1S(=O)(=O)c1cc(Cl)ccc1Cl (configuration not stated)
inactive: growth inhibition [1] -3.73% | growth inhibition [2] -6.05% | viability increase [3] 1.55% | viability [4] 92.5% | viability [5] 102% | inhibition [6] 0.535% | RAM network inhibition [7] 4.12%

Cc1nnc(Nc2ccc3c(c2)OCO3)c2ccccc12
inactive: growth inhibition [1] -10.6% | growth inhibition [2] -15.2% | viability increase [3] -3.25% | viability [4] 92% | viability [5] 91.7% | inhibition [6] 0.365% | RAM network inhibition [7] 4.96%

CCOc1ccc(N(CC(=O)N2CCN(c3ccccc3)CC2)S(=O)(=O)c2c(C)noc2C)cc1
inactive: growth inhibition [1] 1.67% | growth inhibition [2] -1.08% | viability increase [3] -5.76% | viability [4] 76.4% | viability [5] 67.7% | inhibition [6] 1.49% | RAM network inhibition [7] 1.85%

Cc1cc(C(=O)NCc2ccco2)cs1
inactive: growth inhibition [1] -6.77% | growth inhibition [2] -6.79% | viability increase [3] -2.37% | viability [4] 106% | viability [5] 99.9% | inhibition [6] 2.28% | RAM network inhibition [7] -0.32%

O=C(NCCCNC(=O)c1ccco1)c1ccco1
inactive: growth inhibition [1] -0.405% | growth inhibition [2] 0.005% | viability increase [3] -2.35% | viability [4] 99.9% | viability [5] 107% | inhibition [6] -0.525% | RAM network inhibition [7] 0.16%

CC(C)(C)c1ccc(-c2cc(N)n[nH]2)cc1
inactive: growth inhibition [1] 2.28% | growth inhibition [2] 13.2% | viability increase [3] -2.81% | viability [4] 95.5% | viability [5] 90.1% | inhibition [6] 2.32% | RAM network inhibition [7] 2.2%

Cc1coc2c(C)c3oc(=O)c4c(c3cc12)CCCC4
inactive: growth inhibition [1] -10.3% | growth inhibition [2] -13.6% | viability increase [3] -5.04% | viability [4] 81.3% | viability [5] 59% | inhibition [6] 2.46% | RAM network inhibition [7] 5.02%

COc1ccc(Cc2nc(-c3cccs3)no2)cc1OC
inactive: growth inhibition [1] 1.64% | growth inhibition [2] 5.25% | viability increase [3] 0.92% | viability [4] 76.8% | viability [5] 80.9% | inhibition [6] 1.62% | RAM network inhibition [7] 7.4%

Cc1nc2ccccc2c(=O)n1NC(=O)c1c(O)c2ccccc2n(C)c1=O
inactive: growth inhibition [1] -5.41% | growth inhibition [2] 7.71% | viability increase [3] -2.45% | viability [4] 100% | viability [5] 99% | inhibition [6] 0.995% | RAM network inhibition [7] 0.88%

COc1ccc(N=CC2=C(O)CC(C)(C)CC2=O)cc1
inactive: growth inhibition [1] 6.45% | growth inhibition [2] -2.8% | viability increase [3] -3.24% | viability [4] 97.5% | viability [5] 101% | inhibition [6] 0.71% | RAM network inhibition [7] 1.73%

O=C(CN1CCOc2ccccc21)NC1CCN(Cc2ccccc2)CC1
inactive: growth inhibition [1] -5.57% | growth inhibition [2] -4.21% | viability increase [3] -3.28% | viability [4] 77% | viability [5] 85.5% | inhibition [6] 3.18% | RAM network inhibition [7] 5.65%

COc1cccc(NC(=O)CSc2nnc(Cn3c(=O)sc4ccccc43)n2C)c1
inactive: growth inhibition [1] 1.18% | growth inhibition [2] 18.9% | viability increase [3] -2.91% | viability [4] 102% | viability [5] 104% | inhibition [6] 2.37% | RAM network inhibition [7] 4.95%

CC(=O)N1CSCC1C(=O)N1CCN(c2ccc(N3CCOCC3)nn2)CC1 (configuration not stated)
inactive: growth inhibition [1] 5.2% | growth inhibition [2] 12.4% | viability increase [3] -0.66% | viability [4] 103% | viability [5] 95.1% | inhibition [6] 1.55% | RAM network inhibition [7] 0.26%

O=C(CCCc1ccccc1)NCc1cn2ccsc2n1
inactive: growth inhibition [1] -8.33% | growth inhibition [2] 6.95% | viability increase [3] 0.97% | viability [4] 103% | viability [5] 105% | inhibition [6] 1.31% | RAM network inhibition [7] 5.11%

Cc1nc2sc(C(c3ccco3)N3CCC(C)CC3)c(O)n2n1 (configuration not stated)
inactive: growth inhibition [1] -6.81% | growth inhibition [2] 1.09% | viability increase [3] -1.29% | viability [4] 102% | viability [5] 103% | inhibition [6] 0.77% | RAM network inhibition [7] 2.81%
